“And” between values parts separate entries of the source, which are not always exact repeats. Equal values may be shown once.
What was measured:
Fibroblast = experiment: Multiplex assay against human fibroblast; type: toxicity, cell-based
Method in brief: (§1)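 Tubulin, mitochondrial-mass and membrane-permeability phenotypes are per cents of healthy-nucleus cells. Cells were gated by CellPathfinder machine learning into Hoechst high-intensity objects or normal cells, normal cells into healthy, pyknosed or fragmented nuclei, and pyknosed cells into mitotic or apoptotic. Before that, live cells stained at seeding with Hoechst33342, BioTracker Green Microtubule Cytoskeleton Dye, MitoTracker Red and Annexin V Alexa Fluor 680 were imaged on a CQ1 microscope at 37°C and 5% CO2 after compound addition.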

U2OS = experiment: Multiplex assay against U2OS; type: toxicity, cell-based; conditions: human; method in brief: as §1
[1] = 24 h, 10 µM, compound concentration 10 uM
[2] = 48 h, 1 µM, compound concentration 1 uM
[3] = 48 h, 10 µM, compound concentration 10 uM
[4] = 12 h, 1 µM, compound concentration 1 uM
[5] = 12 h, 10 µM, compound concentration 10 uM
[6] = 24 h, 1 µM, compound concentration 1 uM

CCCN1CCC[C@@H]2Cc3n[nH]cc3C[C@H]21.Cl [QUINPIROLE HYDROCHLORIDE]
Population Apoptotic (%) (Fibroblast; [1]): 75% and 55% | Population Fragmented Nuclei (%) (Fibroblast; [1]): 22% and 38% | Population Healthy Nuclei (%) (Fibroblast; [1]): 67% and 51% | Population Hoechst High Intensity Objects (%) (Fibroblast; [1]): 2% and 1% | Population Membrane Permeable-Phenotype (%) (Fibroblast; [1]): 0% and 7% | Population Mitochondria Different-Phenotype (%) (Fibroblast; [1]): 7% and 3% | Population Mitotic Cells (%) (Fibroblast; [1]): 25% and 45% | Population Normal (%) (Fibroblast; [1]): 97% and 98% | Population Pyknosed Nuclei (%) (Fibroblast; [1]): 10% and 9% | Population Tubulin-Different-Phenotype (%) (Fibroblast; [1]): 32% and 39% | Total Cell Count (Fibroblast; [1]): 119 and 209 | Population Apoptotic (%) (Fibroblast; [2]): 68% and 38% | Population Fragmented Nuclei (%) (Fibroblast; [2]): 23% and 37% | Population Healthy Nuclei (%) (Fibroblast; [2]): 62% and 53% | Population Hoechst High Intensity Objects (%) (Fibroblast; [2]): 3% and 1% | Population Membrane Permeable-Phenotype (%) (Fibroblast; [2]): 0% and 8% | Population Mitochondria Different-Phenotype (%) (Fibroblast; [2]): 3% and 4% | Population Mitotic Cells (%) (Fibroblast; [2]): 32% and 61% | Population Normal (%) (Fibroblast; [2]): 96% and 98% | Population Pyknosed Nuclei (%) (Fibroblast; [2]): 14% and 8% | Population Tubulin-Different-Phenotype (%) (Fibroblast; [2]): 21% and 42% | Total Cell Count (Fibroblast; [2]): 175 and 157 | Population Apoptotic (%) (Fibroblast; [3]): 53% and 46% | Population Fragmented Nuclei (%) (Fibroblast; [3]): 23% and 43% | Population Healthy Nuclei (%) (Fibroblast; [3]): 65% and 48% | Population Hoechst High Intensity Objects (%) (Fibroblast; [3]): 1% and 3% | Population Membrane Permeable-Phenotype (%) (Fibroblast; [3]): 2% | Population Mitochondria Different-Phenotype (%) (Fibroblast; [3]): 6% and 4% | Population Mitotic Cells (%) (Fibroblast; [3]): 46% and 53% | Population Normal (%) (Fibroblast; [3]): 98% and 96% | Population Pyknosed Nuclei (%) (Fibroblast; [3]): 11% and 8% | Population Tubulin-Different-Phenotype (%) (Fibroblast; [3]): 31% and 48% | Total Cell Count (Fibroblast; [3]): 119 and 192 | Population Apoptotic (%) (U2OS; [4]): 71% and 61% | Population Fragmented Nuclei (%) (U2OS; [4]): 31% and 21% | Population Healthy Nuclei (%) (U2OS; [4]): 60% and 67% | Population Hoechst High Intensity Objects (%) (U2OS; [4]): 2% and 0% | Population Membrane Permeable-Phenotype (%) (U2OS; [4]): 7% and 2% | Population Mitochondria Different-Phenotype (%) (U2OS; [4]): 1% | Population Mitotic Cells (%) (U2OS; [4]): 28% and 38% | Population Normal (%) (U2OS; [4]): 97% and 100% | Population Pyknosed Nuclei (%) (U2OS; [4]): 8% and 11% | Population Tubulin-Different-Phenotype (%) (U2OS; [4]): 3% and 2% | Total Cell Count (U2OS; [4]): 265 and 118 | Population Apoptotic (%) (U2OS; [5]): 58% and 100% | Population Fragmented Nuclei (%) (U2OS; [5]): 19% and 9% | Population Healthy Nuclei (%) (U2OS; [5]): 72% and 85% | Population Hoechst High Intensity Objects (%) (U2OS; [5]): 1% and 2% | Population Membrane Permeable-Phenotype (%) (U2OS; [5]): 2% and 6% | Population Mitochondria Different-Phenotype (%) (U2OS; [5]): 0% and 5% | Population Normal (%) (U2OS; [5]): 98% and 97% | Population Pyknosed Nuclei (%) (U2OS; [5]): 7% and 4% | Population Tubulin-Different-Phenotype (%) (U2OS; [5]): 1% and 2% | Total Cell Count (U2OS; [5]): 228 and 126 | Population Apoptotic (%) (U2OS; [6]): 68% and 77% | Population Fragmented Nuclei (%) (U2OS; [6]): 27% and 18% | Population Healthy Nuclei (%) (U2OS; [6]): 64% and 68% | Population Hoechst High Intensity Objects (%) (U2OS; [6]): 1% and 0% | Population Membrane Permeable-Phenotype (%) (U2OS; [6]): 4% | Population Mitochondria Different-Phenotype (%) (U2OS; [6]): 3% and 4% | Population Mitotic Cells (%) (U2OS; [6]): 31% and 22% | Population Normal (%) (U2OS; [6]): 98% and 100% | Population Pyknosed Nuclei (%) (U2OS; [6]): 7% and 13% | Population Tubulin-Different-Phenotype (%) (U2OS; [6]): 3% and 4% | Total Cell Count (U2OS; [6]): 299 and 138 | Population Apoptotic (%) (U2OS; [1]): 88% and 92% | Population Fragmented Nuclei (%) (U2OS; [1]): 13% and 9% | Population Healthy Nuclei (%) (U2OS; [1]): 80% and 82% | Population Hoechst High Intensity Objects (%) (U2OS; [1]): 2% and 0% | Population Membrane Permeable-Phenotype (%) (U2OS; [1]): 2% and 0% | Population Mitochondria Different-Phenotype (%) (U2OS; [1]): 0% and 1% | Population Mitotic Cells (%) (U2OS; [1]): 11% and 7% | Population Normal (%) (U2OS; [1]): 97% and 99% | Population Pyknosed Nuclei (%) (U2OS; [1]): 6% and 8% | Population Tubulin-Different-Phenotype (%) (U2OS; [1]): 1% and 0% | Total Cell Count (U2OS; [1]): 281 and 163 | Population Apoptotic (%) (U2OS; [2]): 75% and 78% | Population Fragmented Nuclei (%) (U2OS; [2]): 19% and 17% | Population Healthy Nuclei (%) (U2OS; [2]): 74% and 69% | Population Hoechst High Intensity Objects (%) (U2OS; [2]): 1% and 3% | Population Membrane Permeable-Phenotype (%) (U2OS; [2]): 4% | Population Mitochondria Different-Phenotype (%) (U2OS; [2]): 1% and 5% | Population Mitotic Cells (%) (U2OS; [2]): 25% and 21% | Population Normal (%) (U2OS; [2]): 98% and 96% | Population Pyknosed Nuclei (%) (U2OS; [2]): 6% and 13% | Population Tubulin-Different-Phenotype (%) (U2OS; [2]): 2% | Total Cell Count (U2OS; [2]): 425 and 180 | Population Apoptotic (%) (U2OS; [3]): 86% and 91% | Population Fragmented Nuclei (%) (U2OS; [3]): 11% and 12% | Population Healthy Nuclei (%) (U2OS; [3]): 78% | Population Hoechst High Intensity Objects (%) (U2OS; [3]): 3% and 1% | Population Membrane Permeable-Phenotype (%) (U2OS; [3]): 4% and 6% | Population Mitochondria Different-Phenotype (%) (U2OS; [3]): 1% and 4% | Population Mitotic Cells (%) (U2OS; [3]): 13% and 8% | Population Normal (%) (U2OS; [3]): 96% and 98% | Population Pyknosed Nuclei (%) (U2OS; [3]): 9% | Population Tubulin-Different-Phenotype (%) (U2OS; [3]): 3% and 2% | Total Cell Count (U2OS; [3]): 386 and 251

Source: ChEMBL document CHEMBL5724801, “EUbOPEN Chemogenomics Library - Multiplex” (2024)
